Assays:
Conditions in all cases: stereoisomer not certain
OR7D4 (Homo sapiens) = molecular target: T1, OR7D4 (Homo sapiens) (UniProt Q8NG98)
T1 sequence (whole entry): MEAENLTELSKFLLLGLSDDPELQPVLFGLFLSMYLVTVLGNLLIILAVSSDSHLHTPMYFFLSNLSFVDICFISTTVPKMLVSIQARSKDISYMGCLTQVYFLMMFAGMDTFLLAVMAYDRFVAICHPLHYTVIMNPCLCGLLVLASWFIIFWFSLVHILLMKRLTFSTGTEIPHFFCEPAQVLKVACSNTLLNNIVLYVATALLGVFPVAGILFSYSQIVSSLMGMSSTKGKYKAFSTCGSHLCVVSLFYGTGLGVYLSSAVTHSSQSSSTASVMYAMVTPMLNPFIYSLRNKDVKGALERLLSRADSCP
Procedure, shortened: (§1)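 Transient luciferase assays in mammalian cell lines were common, though methods varied by source. The values come from published papers and their supplementary material, with extra details from the original authors when needed. Responsive refers to a measured signal the original authors judged statistically different from baseline, and non-responsive (inactive) to the remainder.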

OR7D4 = tested on: OR7D4
Chain of OR7D4 (as listed by the source): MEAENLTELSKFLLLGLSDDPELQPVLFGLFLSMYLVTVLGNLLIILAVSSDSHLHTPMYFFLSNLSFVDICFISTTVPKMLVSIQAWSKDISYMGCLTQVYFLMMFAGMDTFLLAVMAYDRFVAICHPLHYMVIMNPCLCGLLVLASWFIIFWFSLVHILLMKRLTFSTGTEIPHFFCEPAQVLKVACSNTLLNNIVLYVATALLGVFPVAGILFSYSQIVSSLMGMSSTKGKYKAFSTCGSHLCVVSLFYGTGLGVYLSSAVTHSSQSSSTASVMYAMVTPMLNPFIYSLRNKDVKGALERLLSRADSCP
Procedure, shortened: as §1

OR7E24 (Homo sapiens) = OR7E24 (Homo sapiens) (UniProt Q6IFN5)
Chain of OR7E24 (Homo sapiens) (Q6IFN5 whole entry): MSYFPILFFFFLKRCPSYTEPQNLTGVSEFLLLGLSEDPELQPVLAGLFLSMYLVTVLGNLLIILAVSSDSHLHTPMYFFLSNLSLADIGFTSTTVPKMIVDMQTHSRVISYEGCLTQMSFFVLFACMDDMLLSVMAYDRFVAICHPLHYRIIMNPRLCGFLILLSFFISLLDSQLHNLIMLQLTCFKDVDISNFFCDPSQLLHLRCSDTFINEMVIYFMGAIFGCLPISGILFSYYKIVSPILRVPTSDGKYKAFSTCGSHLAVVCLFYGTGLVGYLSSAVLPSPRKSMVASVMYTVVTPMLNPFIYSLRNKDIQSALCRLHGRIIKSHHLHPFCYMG
Procedure, shortened: as §1

OR7G1 (Homo sapiens) = OR7G1 (Homo sapiens) (UniProt Q8NGA0)
Chain of OR7G1 (Homo sapiens) (Q8NGA0 whole entry): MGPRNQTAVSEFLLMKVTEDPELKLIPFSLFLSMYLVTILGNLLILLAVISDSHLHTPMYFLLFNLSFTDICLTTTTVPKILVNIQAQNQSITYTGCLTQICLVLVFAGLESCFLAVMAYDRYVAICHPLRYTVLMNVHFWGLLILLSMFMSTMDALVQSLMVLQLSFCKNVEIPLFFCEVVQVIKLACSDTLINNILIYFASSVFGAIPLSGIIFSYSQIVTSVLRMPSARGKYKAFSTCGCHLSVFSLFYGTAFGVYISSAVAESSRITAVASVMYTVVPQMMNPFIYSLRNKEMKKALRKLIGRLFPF
Procedure, shortened: as §1

OR7G2 (Homo sapiens) = OR7G2 (Homo sapiens) (UniProt Q8NG99)
Chain of OR7G2 (Homo sapiens) (Q8NG99 whole entry): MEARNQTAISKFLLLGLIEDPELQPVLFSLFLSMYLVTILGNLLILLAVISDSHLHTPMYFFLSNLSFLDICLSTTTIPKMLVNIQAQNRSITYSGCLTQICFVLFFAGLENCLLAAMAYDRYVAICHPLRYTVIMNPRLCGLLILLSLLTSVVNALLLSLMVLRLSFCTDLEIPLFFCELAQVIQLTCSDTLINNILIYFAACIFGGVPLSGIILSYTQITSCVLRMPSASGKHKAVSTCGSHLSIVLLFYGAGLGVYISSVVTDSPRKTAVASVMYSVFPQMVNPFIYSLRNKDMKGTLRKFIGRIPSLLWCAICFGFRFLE
Procedure, shortened: as §1

OR7G3 (Homo sapiens) = OR7G3 (Homo sapiens) (UniProt Q8NG95)
Chain of OR7G3 (Homo sapiens) (Q8NG95 whole entry): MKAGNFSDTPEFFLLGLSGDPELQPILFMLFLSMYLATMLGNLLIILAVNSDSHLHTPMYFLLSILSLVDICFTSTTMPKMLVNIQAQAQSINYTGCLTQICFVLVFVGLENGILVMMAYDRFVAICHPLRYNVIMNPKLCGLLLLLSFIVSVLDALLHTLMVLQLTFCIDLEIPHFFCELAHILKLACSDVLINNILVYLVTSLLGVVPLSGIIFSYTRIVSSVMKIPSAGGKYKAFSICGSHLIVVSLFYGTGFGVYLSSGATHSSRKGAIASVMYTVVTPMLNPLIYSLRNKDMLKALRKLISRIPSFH
Procedure, shortened: as §1

OR8A1 (Homo sapiens) = OR8A1 (Homo sapiens) (UniProt Q8NGG7)
Chain of OR8A1 (Homo sapiens) (Q8NGG7 whole entry): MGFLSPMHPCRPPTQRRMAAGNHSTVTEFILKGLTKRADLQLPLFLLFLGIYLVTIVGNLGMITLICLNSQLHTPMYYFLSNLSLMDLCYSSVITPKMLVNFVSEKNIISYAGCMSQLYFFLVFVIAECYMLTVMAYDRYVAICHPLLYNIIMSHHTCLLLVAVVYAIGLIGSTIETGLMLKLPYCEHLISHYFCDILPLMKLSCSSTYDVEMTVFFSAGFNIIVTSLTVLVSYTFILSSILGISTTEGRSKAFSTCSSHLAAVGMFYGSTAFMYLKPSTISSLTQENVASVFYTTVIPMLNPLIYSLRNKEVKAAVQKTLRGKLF
Procedure, shortened: as §1

OR7D4 R88W = tested on: OR7D4 R88W
Chain of OR7D4 R88W (as listed by the source, stated change not applied): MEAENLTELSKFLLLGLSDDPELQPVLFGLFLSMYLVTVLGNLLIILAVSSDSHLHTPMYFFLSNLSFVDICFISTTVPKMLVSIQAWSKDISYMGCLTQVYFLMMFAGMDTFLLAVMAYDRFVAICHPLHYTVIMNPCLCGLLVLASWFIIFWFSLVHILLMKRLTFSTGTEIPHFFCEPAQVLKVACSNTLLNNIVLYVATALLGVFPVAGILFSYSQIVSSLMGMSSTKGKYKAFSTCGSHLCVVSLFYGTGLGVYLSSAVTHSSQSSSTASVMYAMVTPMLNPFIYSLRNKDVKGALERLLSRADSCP
Procedure, shortened: as §1

OR7G2 = tested on: OR7G2
Chain of OR7G2 (as listed by the source): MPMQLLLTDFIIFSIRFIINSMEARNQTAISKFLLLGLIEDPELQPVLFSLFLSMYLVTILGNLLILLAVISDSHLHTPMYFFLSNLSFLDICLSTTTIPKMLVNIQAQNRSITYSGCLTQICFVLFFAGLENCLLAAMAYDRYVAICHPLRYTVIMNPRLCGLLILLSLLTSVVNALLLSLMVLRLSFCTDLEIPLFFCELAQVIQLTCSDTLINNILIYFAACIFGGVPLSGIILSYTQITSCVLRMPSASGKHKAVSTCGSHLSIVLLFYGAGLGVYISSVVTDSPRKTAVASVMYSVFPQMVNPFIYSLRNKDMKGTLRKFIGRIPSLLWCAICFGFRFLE
Procedure, shortened: as §1

OR7G3 M29V = tested on: OR7G3 M29V
Chain of OR7G3 M29V (as listed by the source, stated change not applied): as the sequence (Q8NG95 whole entry) above, with M29V counted along it
Procedure, shortened: as §1

Measured: odorant receptor agonist call;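 note: active if original authors judged signal statistically different from baseline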

C=C(C)C1CCC2(C)OOC(C1)O2 (configuration not stated)
inactive: OR7D4 (Homo sapiens) | OR7D4

Cc1c([N+](=O)[O-])c(C)c([N+](=O)[O-])c(C(C)(C)C)c1[N+](=O)[O-]
inactive: OR7D4 (Homo sapiens) | OR7E24 (Homo sapiens) | OR7G1 (Homo sapiens) | OR7G2 (Homo sapiens) | OR7G3 (Homo sapiens) | OR8A1 (Homo sapiens)

C=CCOC(=O)Cc1ccccc1
inactive: OR7D4 (Homo sapiens) | OR7D4 R88W | OR7D4 | OR7E24 (Homo sapiens) | OR7G1 (Homo sapiens) | OR7G2 | OR7G3 (Homo sapiens) | OR7G3 M29V | OR8A1 (Homo sapiens)

Source: the M2OR odorant receptor database
